The pIC50 is −log10 of the IC50, conventionally taken in molar units.

Active and inactive are the calls of the source. The calls are words filed in the database; no cut-off is given here.

Experiment [1] has as its target Sodium- and chloride-dependent betaine transporter (Homo sapiens, UniProt P48065, K310N). Briefly: Inhibition of human BGT1 K310N mutant expressed in tsA201 cells assessed as reduction in [3H]GABA uptake after 3 mins by scintillation counting method. It is filed as cell-based. In short, it runs like this:
(§1)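 Site-directed mutant transporters transiently transfected (PolyFect) into tsA201 cells, plated and used about 24 h later. Cells were washed with HBSS containing 20 mM HEPES, 1 mM CaCl2 and 1 mM MgCl2, pH 7.4. IC50 was taken from variable-slope sigmoidal fits. Triplicates, at least three independent experiments.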

The target in experiment [2] is Histamine H1 receptor (Homo sapiens) (UniProt P35367). Briefly: Displacement of [3H]pyrilamine from human histamine H1 receptor expressed in HEK cell membranes at 10 uM after 90 mins by scintillation counting method.
Experiment [3] concerns the target Sodium- and chloride-dependent betaine transporter (Homo sapiens, UniProt P48065, S381A). Briefly: Inhibition of human BGT1 S381A mutant expressed in tsA201 cells assessed as reduction in [3H]GABA uptake after 3 mins by scintillation counting method. It is filed as cell-based. In short, it runs like this:
as §1

Experiment [4] addresses Sodium- and chloride-dependent betaine transporter (Homo sapiens, UniProt P48065, S353A). Briefly: Inhibition of human BGT1 S353A mutant expressed in tsA201 cells assessed as reduction in [3H]GABA uptake after 3 mins by scintillation counting method. In kind it is cell-based. In short, it runs like this: as §1
Experiment [5] has as its target Sodium- and chloride-dependent betaine transporter (Homo sapiens, UniProt P48065, V337I). Put plainly: Inhibition of human BGT1 V337I mutant expressed in tsA201 cells assessed as reduction in [3H]GABA uptake after 3 mins by scintillation counting method. In kind it is cell-based. Summed up: as §1
Experiment [6] addresses Sodium- and chloride-dependent betaine transporter (Homo sapiens, UniProt P48065). Put plainly: Inhibition of human BGT1/human GAT3 chimera D expresses in tsA201 cells assessed as reduction in [3H]GABA uptake after 3 mins by scintillation counting method. In kind it is cell-based. Summed up: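 BGT1/GAT3 chimeric constructs transiently expressed in tsA201 cells. After about 24 h, cells were washed in HEPES-buffered HBSS (1 mM CaCl2, 1 mM MgCl2, pH 7.4). IC50 came from variable-slope sigmoidal regression. Triplicates, at least two independent experiments.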

The target of experiment [7] is Sodium- and chloride-dependent betaine transporter (Homo sapiens, UniProt P48065, V336A). Briefly: Inhibition of human BGT1 V336A mutant expressed in tsA201 cells assessed as reduction in [3H]GABA uptake after 3 mins by scintillation counting method. It is filed as cell-based. In short, it runs like this:
as §1

A further experiment is filed under the species Homo sapiens. Briefly: Binding affinity to sigma receptor (unknown origin).

Sequence of Sodium- and chloride-dependent betaine transporter (Homo sapiens, UniProt P48065) (P48065 whole entry, looked up): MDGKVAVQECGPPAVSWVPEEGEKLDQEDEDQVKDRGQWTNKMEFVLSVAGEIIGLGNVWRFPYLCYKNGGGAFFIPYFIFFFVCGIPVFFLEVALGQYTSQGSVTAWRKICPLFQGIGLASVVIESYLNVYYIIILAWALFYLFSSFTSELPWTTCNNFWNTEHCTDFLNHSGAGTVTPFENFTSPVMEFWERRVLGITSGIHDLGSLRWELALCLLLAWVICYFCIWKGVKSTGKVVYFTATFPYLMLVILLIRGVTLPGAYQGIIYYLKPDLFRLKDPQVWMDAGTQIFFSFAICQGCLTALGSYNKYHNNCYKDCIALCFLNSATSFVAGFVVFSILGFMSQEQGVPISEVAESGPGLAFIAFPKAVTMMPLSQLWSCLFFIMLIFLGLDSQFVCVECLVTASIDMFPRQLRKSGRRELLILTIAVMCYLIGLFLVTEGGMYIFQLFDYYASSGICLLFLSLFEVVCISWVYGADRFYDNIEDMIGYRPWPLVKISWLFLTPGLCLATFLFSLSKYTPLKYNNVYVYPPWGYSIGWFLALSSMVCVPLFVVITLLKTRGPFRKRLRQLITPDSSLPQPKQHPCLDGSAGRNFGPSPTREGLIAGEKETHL
Sequence of Sodium- and chloride-dependent betaine transporter (Homo sapiens, UniProt P48065, V336A) (P48065 whole entry V336A): as the sequence (P48065 whole entry, looked up) above, with V336A counted along it
Sequence of Sodium- and chloride-dependent betaine transporter (Homo sapiens, UniProt P48065, V337I) (P48065 whole entry V337I): as the sequence (P48065 whole entry, looked up) above, with V337I counted along it
Sequence of Sodium- and chloride-dependent betaine transporter (Homo sapiens, UniProt P48065, S353A) (P48065 whole entry S353A): as the sequence (P48065 whole entry, looked up) above, with S353A counted along it
Sequence of Sodium- and chloride-dependent betaine transporter (Homo sapiens, UniProt P48065, S381A) (P48065 whole entry S381A): as the sequence (P48065 whole entry, looked up) above, with S381A counted along it
Sequence of Sodium- and chloride-dependent betaine transporter (Homo sapiens, UniProt P48065, K310N) (P48065 whole entry K310N): as the sequence (P48065 whole entry, looked up) above, with K310N counted along it
Sequence of Histamine H1 receptor (Homo sapiens) (P35367 whole entry): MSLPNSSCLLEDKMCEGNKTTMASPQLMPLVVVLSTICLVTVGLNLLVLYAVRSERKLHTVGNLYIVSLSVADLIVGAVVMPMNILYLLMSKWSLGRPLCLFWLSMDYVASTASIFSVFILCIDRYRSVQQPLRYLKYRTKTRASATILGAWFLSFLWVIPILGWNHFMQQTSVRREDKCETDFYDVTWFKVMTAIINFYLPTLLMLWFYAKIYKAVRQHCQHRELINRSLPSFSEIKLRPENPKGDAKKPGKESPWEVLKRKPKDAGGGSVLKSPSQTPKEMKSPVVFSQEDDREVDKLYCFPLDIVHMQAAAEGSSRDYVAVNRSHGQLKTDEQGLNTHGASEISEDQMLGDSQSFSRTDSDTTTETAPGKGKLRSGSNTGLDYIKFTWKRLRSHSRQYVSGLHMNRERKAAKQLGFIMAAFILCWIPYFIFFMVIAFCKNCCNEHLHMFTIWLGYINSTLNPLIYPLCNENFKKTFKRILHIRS

As to `O=C(NC1CCN(Cc2ccccc2)CC1)c1ccc(Cl)cc1Cl`, the IC50 in experiment [1] was 10 µM; in experiment [3], 13 µM; in experiment [4] it was 17 µM; in experiment [5] (read-out: IC50), 6 µM; in experiment [5] (read-out: pIC50 (converted)), 4.9 µM; in experiment [6] it was 2 µM. Besides, the IC50 in experiment [7] (read-out: IC50) was 2 µM; in experiment [7] (read-out: pIC50 (converted)), 1.66 µM. The inhibition result in experiment [2] is “Active”. For the same molecule, in experiment [6], the pIC50 is 5.79.

For `O=C(NC1CCN(Cc2ccccc2)CC1)c1ccc(Cl)nc1Cl`, in the experiment listed under Homo sapiens, the outcome was Active.

Values taken from ChEMBL document CHEMBL4028872, “Structure-Activity Relationship, Pharmacological Characterization, and Molecular Modeling of Noncompetitive Inhibitors of the Betaine/γ-Aminobutyric Acid Transporter 1 (BGT1)” (J Med Chem, 2017).
